This note sets out measurements from ChEMBL document CHEMBL4382192, “Discovery of a potent dual ALK and EGFR T790M inhibitor” (Eur J Med Chem, 2017).

A word on the CL/F: it is clearance divided by bioavailability, as obtained after extravascular dosing.

Structures are written as SMILES.

A short description of series [1]: Clearance in mouse at 10 mg/kg, po. The series is classed as ADME, organism-based. The conditions noted are these: in vivo.
In series [2] the test system is Tyrosine-protein kinase ABL1 (Homo sapiens), P00519 [H396P]. The series can be described thus: Binding affinity to human phosphorylated ABL1 H396P mutant (S229 to K512 residues) expressed in mammalian expression system assessed as residual binding level at 1 uM by Kinomescan method relative to control. Summed up: (§1)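 Kinome-wide selectivity panel run by the KINOMEscan method, with the test compound at a single concentration of 1 μM. Wild-type and mutant kinases were profiled in the same screen.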

The target in series [3] is Atypical kinase COQ8B, mitochondrial (Homo sapiens) (UniProt Q96D53). The series can be described thus: Binding affinity to wild-type human full length ADCK4 (M1 to S544 residues) expressed in bacterial expression system assessed as residual binding level at 1 uM by Kinomescan method relative to control.
Series [4] has as its target RAC-gamma serine/threonine-protein kinase (Homo sapiens) (UniProt Q9Y243). As to the kind of experiment: Binding affinity to wild-type human partial length AKT3 expressed in bacterial expression system assessed as residual binding level at 1 uM by Kinomescan method relative to control.
In series [5] the target is Serine/threonine-protein kinase B-raf (Homo sapiens) (UniProt P15056). The series can be described thus: Binding affinity to wild-type human partial length BRAF (S429 to E741 residues) expressed in mammalian expression system assessed as residual binding level at 1 uM by Kinomescan method relative to control.
Series [6] has as its target Cyclin-dependent kinase 11A (Homo sapiens) (UniProt Q9UQ88). The series can be described thus: Binding affinity to wild-type human partial length CDC2L2 (D391 to K730 residues) expressed in bacterial expression system assessed as residual binding level at 1 uM by Kinomescan method relative to control.
For series [7], the target named is Serine/threonine-protein kinase Chk1 (Homo sapiens) (UniProt O14757). As to the kind of experiment: Binding affinity to wild-type human partial length CHEK1 (M1 to G289 residues) expressed in bacterial expression system assessed as residual binding level at 1 uM by Kinomescan method relative to control.
Series [8] addresses Tyrosine-protein kinase CSK (Homo sapiens) (UniProt P41240). The series can be described thus: Binding affinity to wild-type human full length CSK (M1 to L450 residues) expressed in bacterial expression system assessed as residual binding level at 1 uM by Kinomescan method relative to control.
For series [9], the system named is Epidermal growth factor receptor (Homo sapiens), P00533 [UNDEFINED MUTATION]. As to the kind of experiment: Binding affinity to human partial length EGFR L747-T751del/Sins mutant expressed in bacterial expression system assessed as residual binding level at 1 uM by Kinomescan method relative to control. An outline of the steps:
as §1

The subject of series [10] is Receptor-type tyrosine-protein kinase FLT3 (Homo sapiens), P36888 [UNDEFINED MUTATION]. As to the kind of experiment: Binding affinity to human partial length FLT3 ITD/F691L double mutant expressed in bacterial expression system assessed as residual binding level at 1 uM by Kinomescan method relative to control. An outline of the steps:
as §1

The subject of series [11] is Receptor-type tyrosine-protein kinase FLT3 (Homo sapiens), P36888 [R834Q]. The series can be described thus: Binding affinity to human partial length FLT3 R834Q mutant (V592 to Y969 residues) expressed in mammalian expression system assessed as residual binding level at 1 uM by Kinomescan method relative to control. An outline of the steps:
as §1

For series [12], the system named is Mast/stem cell growth factor receptor Kit (Homo sapiens), P10721 [V559D]. As to the kind of experiment: Binding affinity to human partial length KIT V559D mutant (Y545 to D952 residues) expressed in bacterial expression system assessed as residual binding level at 1 uM by Kinomescan method relative to control. An outline of the steps: as §1
In series [13] the target is Maternal embryonic leucine zipper kinase (Homo sapiens) (UniProt Q14680). As to the kind of experiment: Binding affinity to wild-type human full length MELK (M1 to V651 residues) expressed in bacterial expression system assessed as residual binding level at 1 uM by Kinomescan method relative to control. Summed up:
(§2)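 Single-point kinome-wide KINOMEscan binding panel, test compound at 1 μM, run by the provider's standard protocol.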

The target of series [14] is Serine/threonine-protein kinase mTOR (Homo sapiens) (UniProt P42345). The series can be described thus: Binding affinity to wild-type human partial length MTOR (L1382 to W2549 residues) expressed in mammalian expression system assessed as residual binding level at 1 uM by Kinomescan method relative to control.
Series [15] concerns the target Muscle, skeletal receptor tyrosine-protein kinase (Homo sapiens) (UniProt O15146). The series can be described thus: Binding affinity to wild-type human partial length MUSK (M553 to V869 residues) expressed in bacterial expression system assessed as residual binding level at 1 uM by Kinomescan method relative to control.
The target of series [16] is Serine/threonine-protein kinase 38 (Homo sapiens) (UniProt Q15208). The series can be described thus: Binding affinity to wild-type human partial length NDR1 (N33 to E449 residues) expressed in mammalian expression system assessed as residual binding level at 1 uM by Kinomescan method relative to control.
Series [17] has as its target Serine/threonine-protein kinase Nek2 (Homo sapiens) (UniProt P51955). The series can be described thus: Binding affinity to wild-type human partial length NEK2 (M1 to K309 residues) expressed in bacterial expression system assessed as residual binding level at 1 uM by Kinomescan method relative to control.
In series [18] the target is Phosphatidylinositol 4-kinase beta (Homo sapiens) (UniProt Q9UBF8). As to the kind of experiment: Binding affinity to wild-type human full length PIK4CB (M1 to M828 residues) expressed in mammalian expression system assessed as residual binding level at 1 uM by Kinomescan method relative to control. Summed up:
as §2

Series [19] deals with Protein kinase C iota type (Homo sapiens) (UniProt P41743). As to the kind of experiment: Binding affinity to wild-type human partial length PRKCI (H215 to V587 residues) expressed in mammalian expression system assessed as residual binding level at 1 uM by Kinomescan method relative to control.
Series [20] has as its target Ribosomal protein S6 kinase alpha-4 (Homo sapiens) (UniProt O75676). As to the kind of experiment: Binding affinity to wild-type human partial length N-terminal RPS6KA4 kinase domain 1 expressed in bacterial expression system assessed as residual binding level at 1 uM by Kinomescan method relative to control.
Series [21] concerns the target NUAK family SNF1-like kinase 2 (Homo sapiens) (UniProt Q9H093). The series can be described thus: Binding affinity to wild-type human partial length SNARK (P22 to A333 residues) expressed in mammalian expression system assessed as residual binding level at 1 uM by Kinomescan method relative to control.
The target of series [22] is Serine/threonine-protein kinase 36 (Homo sapiens) (UniProt Q9NRP7). The series can be described thus: Binding affinity to wild-type human partial length STK36 (M1 to T271 residues) expressed in bacterial expression system assessed as residual binding level at 1 uM by Kinomescan method relative to control.
Series [23] addresses TGF-beta receptor type-2 (Homo sapiens) (UniProt P37173). The series can be described thus: Binding affinity to wild-type human partial length TGFBR2 (I218 to K567 residues) expressed in bacterial expression system assessed as residual binding level at 1 uM by Kinomescan method relative to control.
Series [24] has as its target Vascular endothelial growth factor receptor 2 (Homo sapiens) (UniProt P35968). As to the kind of experiment: Binding affinity to wild-type human partial length VEGFR2 (R787 to P1253 residues) expressed in mammalian expression system assessed as residual binding level at 1 uM by Kinomescan method relative to control.

Chain of NUAK family SNF1-like kinase 2 (Homo sapiens) (Q9H093 whole entry, the tested form may be a part): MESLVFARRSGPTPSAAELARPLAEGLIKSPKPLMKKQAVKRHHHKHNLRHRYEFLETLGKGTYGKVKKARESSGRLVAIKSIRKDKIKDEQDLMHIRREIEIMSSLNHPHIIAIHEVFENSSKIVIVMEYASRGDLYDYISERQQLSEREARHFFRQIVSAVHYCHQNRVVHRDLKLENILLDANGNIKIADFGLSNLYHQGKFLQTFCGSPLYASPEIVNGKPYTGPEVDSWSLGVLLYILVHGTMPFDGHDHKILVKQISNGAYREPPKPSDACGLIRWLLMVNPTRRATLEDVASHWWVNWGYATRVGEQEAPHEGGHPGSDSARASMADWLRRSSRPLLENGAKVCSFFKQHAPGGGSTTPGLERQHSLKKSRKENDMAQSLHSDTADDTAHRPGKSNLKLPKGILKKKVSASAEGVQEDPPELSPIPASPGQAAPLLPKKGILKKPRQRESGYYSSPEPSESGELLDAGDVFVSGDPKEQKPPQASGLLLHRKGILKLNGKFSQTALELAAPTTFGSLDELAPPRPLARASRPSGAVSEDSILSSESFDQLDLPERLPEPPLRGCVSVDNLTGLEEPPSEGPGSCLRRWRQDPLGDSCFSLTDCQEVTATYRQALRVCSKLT
Chain of Serine/threonine-protein kinase 38 (Homo sapiens) (Q15208 2-465 limits assumed): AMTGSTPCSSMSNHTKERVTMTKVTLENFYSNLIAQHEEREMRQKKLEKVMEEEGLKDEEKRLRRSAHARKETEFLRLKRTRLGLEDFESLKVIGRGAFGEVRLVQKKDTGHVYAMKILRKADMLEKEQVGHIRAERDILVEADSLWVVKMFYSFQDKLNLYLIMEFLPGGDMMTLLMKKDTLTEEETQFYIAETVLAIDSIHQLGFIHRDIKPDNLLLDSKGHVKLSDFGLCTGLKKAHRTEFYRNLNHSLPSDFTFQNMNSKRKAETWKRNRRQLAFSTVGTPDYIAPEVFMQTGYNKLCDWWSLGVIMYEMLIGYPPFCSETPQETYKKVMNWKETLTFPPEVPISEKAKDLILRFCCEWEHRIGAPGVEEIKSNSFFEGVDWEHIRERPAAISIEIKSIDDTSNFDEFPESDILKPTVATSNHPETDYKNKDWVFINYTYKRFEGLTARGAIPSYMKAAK
Chain of Atypical kinase COQ8B, mitochondrial (Homo sapiens) (Q96D53 whole entry, the tested form may be a part): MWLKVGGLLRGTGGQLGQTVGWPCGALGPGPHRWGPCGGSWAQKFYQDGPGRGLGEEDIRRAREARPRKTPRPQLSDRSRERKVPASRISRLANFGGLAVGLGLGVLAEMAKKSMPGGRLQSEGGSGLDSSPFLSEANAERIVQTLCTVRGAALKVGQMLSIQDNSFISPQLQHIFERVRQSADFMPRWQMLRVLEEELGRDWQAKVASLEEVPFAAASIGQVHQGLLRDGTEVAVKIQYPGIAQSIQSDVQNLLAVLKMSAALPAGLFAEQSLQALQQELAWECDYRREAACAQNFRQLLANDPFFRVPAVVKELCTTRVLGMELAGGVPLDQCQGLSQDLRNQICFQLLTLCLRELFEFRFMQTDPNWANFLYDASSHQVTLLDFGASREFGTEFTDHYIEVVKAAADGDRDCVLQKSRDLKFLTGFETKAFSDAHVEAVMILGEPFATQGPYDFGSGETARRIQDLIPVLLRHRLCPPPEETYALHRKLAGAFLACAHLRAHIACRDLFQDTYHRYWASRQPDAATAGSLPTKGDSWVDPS
Chain of Ribosomal protein S6 kinase alpha-4 (Homo sapiens) (O75676 whole entry, looked up, the tested form may be a part): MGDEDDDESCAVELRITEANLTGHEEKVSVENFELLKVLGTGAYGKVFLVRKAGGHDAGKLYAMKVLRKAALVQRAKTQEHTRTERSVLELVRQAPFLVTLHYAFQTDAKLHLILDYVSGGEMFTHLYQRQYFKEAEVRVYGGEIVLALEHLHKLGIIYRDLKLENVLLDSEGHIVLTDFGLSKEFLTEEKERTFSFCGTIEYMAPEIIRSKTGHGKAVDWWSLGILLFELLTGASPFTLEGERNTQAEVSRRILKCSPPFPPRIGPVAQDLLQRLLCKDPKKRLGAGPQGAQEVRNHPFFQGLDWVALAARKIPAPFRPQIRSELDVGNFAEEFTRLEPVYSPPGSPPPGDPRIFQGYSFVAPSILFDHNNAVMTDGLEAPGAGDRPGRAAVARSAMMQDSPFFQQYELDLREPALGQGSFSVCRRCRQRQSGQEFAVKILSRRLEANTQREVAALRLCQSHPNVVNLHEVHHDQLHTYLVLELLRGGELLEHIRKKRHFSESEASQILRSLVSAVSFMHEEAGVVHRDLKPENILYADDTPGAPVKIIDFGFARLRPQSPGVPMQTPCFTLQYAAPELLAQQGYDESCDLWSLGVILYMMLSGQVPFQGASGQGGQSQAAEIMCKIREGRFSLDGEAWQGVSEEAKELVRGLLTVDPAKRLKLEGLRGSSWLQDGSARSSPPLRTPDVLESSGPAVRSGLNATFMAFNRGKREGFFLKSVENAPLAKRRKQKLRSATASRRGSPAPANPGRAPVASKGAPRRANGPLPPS
Chain of Phosphatidylinositol 4-kinase beta (Homo sapiens) (Q9UBF8 2-816 limits assumed): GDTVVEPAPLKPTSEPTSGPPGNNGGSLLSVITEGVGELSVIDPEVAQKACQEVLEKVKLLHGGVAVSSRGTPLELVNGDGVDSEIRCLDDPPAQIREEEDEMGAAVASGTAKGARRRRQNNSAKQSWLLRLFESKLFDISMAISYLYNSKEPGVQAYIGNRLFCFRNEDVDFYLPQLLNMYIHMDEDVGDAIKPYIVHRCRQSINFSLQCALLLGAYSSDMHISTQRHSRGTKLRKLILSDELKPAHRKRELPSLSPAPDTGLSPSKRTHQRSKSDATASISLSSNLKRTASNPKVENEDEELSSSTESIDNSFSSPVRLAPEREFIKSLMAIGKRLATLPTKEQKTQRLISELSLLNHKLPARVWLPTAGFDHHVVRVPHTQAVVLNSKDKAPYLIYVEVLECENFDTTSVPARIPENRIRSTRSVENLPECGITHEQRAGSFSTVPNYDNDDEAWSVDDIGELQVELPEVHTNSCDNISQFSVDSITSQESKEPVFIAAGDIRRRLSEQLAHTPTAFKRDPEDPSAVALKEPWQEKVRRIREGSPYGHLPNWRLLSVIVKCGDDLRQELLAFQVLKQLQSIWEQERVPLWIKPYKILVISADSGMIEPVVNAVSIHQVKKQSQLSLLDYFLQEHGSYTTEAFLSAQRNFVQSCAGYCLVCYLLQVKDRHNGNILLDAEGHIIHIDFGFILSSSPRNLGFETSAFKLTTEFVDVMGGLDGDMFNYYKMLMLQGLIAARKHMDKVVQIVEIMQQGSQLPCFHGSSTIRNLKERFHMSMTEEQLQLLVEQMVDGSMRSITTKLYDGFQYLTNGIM
Chain of Vascular endothelial growth factor receptor 2 (Homo sapiens) (P35968 whole entry, the tested form may be a part): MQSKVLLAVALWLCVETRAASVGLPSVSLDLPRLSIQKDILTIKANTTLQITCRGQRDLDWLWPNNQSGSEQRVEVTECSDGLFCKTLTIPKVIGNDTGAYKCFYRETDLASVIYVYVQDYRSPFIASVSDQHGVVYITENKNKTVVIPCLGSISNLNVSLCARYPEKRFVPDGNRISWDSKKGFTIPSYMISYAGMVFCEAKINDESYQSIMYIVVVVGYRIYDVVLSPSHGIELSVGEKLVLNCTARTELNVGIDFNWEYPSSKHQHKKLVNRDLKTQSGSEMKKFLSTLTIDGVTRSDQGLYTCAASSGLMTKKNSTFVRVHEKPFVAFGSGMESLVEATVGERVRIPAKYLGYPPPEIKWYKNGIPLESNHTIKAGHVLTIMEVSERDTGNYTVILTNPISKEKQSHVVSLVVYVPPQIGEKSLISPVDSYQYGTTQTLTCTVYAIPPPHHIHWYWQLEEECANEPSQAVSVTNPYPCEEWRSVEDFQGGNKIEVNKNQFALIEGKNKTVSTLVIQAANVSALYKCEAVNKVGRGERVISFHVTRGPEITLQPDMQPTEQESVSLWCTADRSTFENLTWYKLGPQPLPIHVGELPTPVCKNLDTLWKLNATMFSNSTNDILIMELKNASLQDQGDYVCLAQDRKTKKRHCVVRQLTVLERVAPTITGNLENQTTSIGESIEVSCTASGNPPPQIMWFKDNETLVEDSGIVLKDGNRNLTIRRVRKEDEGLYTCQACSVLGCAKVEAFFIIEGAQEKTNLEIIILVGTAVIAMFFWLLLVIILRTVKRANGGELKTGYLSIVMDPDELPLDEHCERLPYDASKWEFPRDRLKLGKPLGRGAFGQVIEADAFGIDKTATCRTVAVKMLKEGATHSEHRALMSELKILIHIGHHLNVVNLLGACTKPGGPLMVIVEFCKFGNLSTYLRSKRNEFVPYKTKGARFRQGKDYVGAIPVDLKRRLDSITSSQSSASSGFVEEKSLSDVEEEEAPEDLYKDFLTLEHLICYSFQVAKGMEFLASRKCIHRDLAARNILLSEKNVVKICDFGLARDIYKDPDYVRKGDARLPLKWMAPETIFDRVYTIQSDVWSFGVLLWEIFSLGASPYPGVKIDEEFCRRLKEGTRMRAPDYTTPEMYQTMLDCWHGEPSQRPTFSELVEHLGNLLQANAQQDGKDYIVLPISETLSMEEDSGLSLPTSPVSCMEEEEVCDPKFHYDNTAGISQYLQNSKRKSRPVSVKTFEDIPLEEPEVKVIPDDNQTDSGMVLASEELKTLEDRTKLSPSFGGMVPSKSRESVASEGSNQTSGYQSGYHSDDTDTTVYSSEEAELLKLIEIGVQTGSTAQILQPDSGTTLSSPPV
Chain of RAC-gamma serine/threonine-protein kinase (Homo sapiens) (Q9Y243 whole entry, the tested form may be a part): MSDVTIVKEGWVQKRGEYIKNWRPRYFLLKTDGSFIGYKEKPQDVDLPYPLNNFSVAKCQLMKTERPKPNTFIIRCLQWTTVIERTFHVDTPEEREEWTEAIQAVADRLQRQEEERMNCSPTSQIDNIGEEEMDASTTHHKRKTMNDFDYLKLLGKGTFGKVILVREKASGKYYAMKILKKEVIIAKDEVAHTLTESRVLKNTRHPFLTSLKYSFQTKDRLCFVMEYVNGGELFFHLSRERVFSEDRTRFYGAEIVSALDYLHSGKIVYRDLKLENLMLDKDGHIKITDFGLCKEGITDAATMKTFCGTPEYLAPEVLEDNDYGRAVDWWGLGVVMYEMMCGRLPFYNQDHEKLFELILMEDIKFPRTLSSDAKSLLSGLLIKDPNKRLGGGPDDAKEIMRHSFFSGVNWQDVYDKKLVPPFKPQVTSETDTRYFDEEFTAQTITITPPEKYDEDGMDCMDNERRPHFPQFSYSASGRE

`C=CC(=O)Nc1cc(Nc2ncc(Cl)c(Nc3ccccc3S(=O)(=O)C(C)C)n2)c(OC)cc1N(C)CCN(C)C` showed a CL/F in series [1] of 115 mL/min/kg. Further, the Activity turned out to be 5.5% in series [2]; 43% in [3]; 100% in series [4]; 95% in series [5]; 78% in series [6]; 99% in series [7]. Further, the Activity in series [8] is 69%; in series [9] it was 0.45%; in series [10], 3.6%; in [11], 26%; in series [12], 31%; in [13] it was 54%. Besides, the Activity was 100% in series [14]; 92% in series [15]; 56% in series [16]; 83% in series [17]; 69% in [18]; 73% in [19]. The Activity in series [20] was determined as 99%; in series [21], 1.2%; in series [22], 88%; in [23], 82%; in series [24], 42%.
